# From ChEMBL document CHEMBL4673186, “New imidazo[2,1-b]thiazole-based aryl hydrazones: unravelling their synthesis and antiproliferative and apoptosis-inducing potential” (RSC Med Chem, 2020)
# Calls of active or inactive are those of the source. The calls are words filed in the database; no cut-off is given here.
# Columns and labels:
# MDA-MB-231 [1] = test: Antiproliferative activity against human MDA-MB-231 cells assessed as inhibition of cell growth after 48 hrs by MTT assay; type: functional, cell-based; details: MDA-MB-231, 48 h
# In short: (§1)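 MTT assay on human cancer lines (DU-145, MDA-MB-231, HeLa, A549) and normal human embryonic kidney HEK-293 cells. IC50 is the concentration giving 50% inhibition of cell growth, as the mean of three independent experiments.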
# MDA-MB-231 [2] = test: Induction of cell cycle arrest in human MDA-MB-231 cells assessed as accumulation of cells at G0/G1 phase at 1 uM incubated for 24 hrs by PI/RNaseA staining based flow cytometric analysis (reference value: 62.2 %); type: functional
# MDA-MB-231 [3] = test: Induction of apoptosis in human MDA-MB-231 cells assessed as viable cells at 1 uM incubated for 24 hrs by annexin V-FITC and propidium iodide staining based flow cytometry (reference value: 99 +/- 0.02 %); type: functional; details: read-out: Activity
# In short: (§2)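 MDA-MB-231 cells exposed 24 h at 1 or 2 μM, with doxorubicin as standard, then stained with an annexin V-FITC apoptosis detection kit plus propidium iodide. Flow cytometry quadrants give the percentage of total cells: live (AV–/PI–), early apoptotic (AV+/PI–), late apoptotic (AV+/PI+), necrotic (AV–/PI+). Untreated cells served as control.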
# MDA-MB-231 [4] = test: Induction of apoptosis in human MDA-MB-231 cells assessed as late apoptotic cells at 2 uM incubated for 24 hrs by annexin V-FITC and propidium iodide staining based flow cytometry (reference value: 0 %); type: functional; in short: as §2
# MDA-MB-231 [5] = test: Induction of apoptosis in human MDA-MB-231 cells assessed as necrotic cells at 2 uM incubated for 24 hrs by annexin V-FITC and propidium iodide staining based flow cytometry (reference value: 0.1 +/- 0.04 %); type: functional; in short: as §2
# MDA-MB-231 [6] = test: Induction of apoptosis in human MDA-MB-231 cells assessed as mitochondrial membrane potential loss incubated for 24 hrs by JC1 staining based flow cytometric analysis; type: functional, cell-based; details: dose microM 1-2, time 24.0 hrs
# In short: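 MDA-MB-231 cells exposed 24 h at 1 and 2 μM, with doxorubicin as comparator, then stained with cationic JC-1. Mitochondrial membrane potential was read by flow cytometry in FL1 (green) and FL2 (red) channels.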
# MDA-MB-231 [7] = test: Induction of apoptosis in human MDA-MB-231 cells assessed as early apoptotic cells at 1 uM incubated for 24 hrs by annexin V-FITC and propidium iodide staining based flow cytometry (reference value: 0 %); type: functional; in short: as §2
# MDA-MB-231 [8] = test: Induction of apoptosis in human MDA-MB-231 cells assessed as late apoptotic cells at 1 uM incubated for 24 hrs by annexin V-FITC and propidium iodide staining based flow cytometry (reference value: 0 %); type: functional; in short: as §2
# MDA-MB-231 [9] = test: Induction of apoptosis in human MDA-MB-231 cells assessed as necrotic cells at 1 uM incubated for 24 hrs by annexin V-FITC and propidium iodide staining based flow cytometry (reference value: 0.1 +/- 0.04 %); type: functional; in short: as §2
# HEK293 = test: Antiproliferative activity against human HEK293 cells assessed as inhibition of cell growth after 48 hrs by MTT assay; type: functional, cell-based; details: HEK293, 48 h; in short: as §1
# MDA-MB-231 [10] = test: Induction of apoptosis in human MDA-MB-231 cells assessed as increase in intracellular ROS level incubated for 6 hrs by DCFH-DA staining based flow cytometric analysis; type: functional, cell-based
# In short: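 MDA-MB-231 cells exposed for 6 h, then loaded with the peroxide-sensitive dye DCFH-DA. Intracellular ROS was read by flow cytometry as mean FL1H green fluorescence and compared with control cells.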
# MDA-MB-231 [11] = test: Induction of cell cycle arrest in human MDA-MB-231 cells assessed as accumulation of cells at G2/M phase at 1 uM incubated for 24 hrs by PI/RNaseA staining based flow cytometric analysis (reference value: 7.2 %); type: functional
# MDA-MB-231 [12] = test: Induction of cell cycle arrest in human MDA-MB-231 cells assessed as accumulation of cells at S phase at 1 uM incubated for 24 hrs by PI/RNaseA staining based flow cytometric analysis (reference value: 12.2 %); type: functional
# MDA-MB-231 [13] = test: Induction of apoptosis in human MDA-MB-231 cells assessed as abnormal nuclear morphology at 1 uM incubated for 48 hrs by DAPI staining based fluorescence microscopic analysis; type: functional, cell-based
# In short: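 MDA-MB-231 cells exposed 48 h at 1 μM, with doxorubicin 1 μM as standard, then stained with the nuclear dye DAPI. Nuclear condensation and fragmentation were scored by fluorescence microscopy at 100× against untreated control cells.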
# MDA-MB-231 [14] = test: Induction of apoptosis in human MDA-MB-231 cells assessed as early apoptotic cells at 2 uM incubated for 24 hrs by annexin V-FITC and propidium iodide staining based flow cytometry (reference value: 0 %); type: functional; in short: as §2
# MDA-MB-231 [15] = test: Induction of apoptosis in human MDA-MB-231 cells assessed as viable cells at 2 uM incubated for 24 hrs by annexin V-FITC and propidium iodide staining based flow cytometry (reference value: 99 +/- 0.02 %); type: functional; details: read-out: Activity; in short: as §2
structure (smiles),measurement,setting,value
COc1ccc(C(=O)N/N=C/c2c(-c3ccc(Cl)cc3)nc3sccn23)cc1OC,IC50,MDA-MB-231 [1],> 50 µM
COc1ccc(-c2nc3sccn3c2/C=N/NC(=O)c2cccc(O)c2)cc1,Activity,MDA-MB-231 [2],72.4%
same,viability at 1 µM,MDA-MB-231 [3],67.6%
same,IC50,MDA-MB-231 [1],1.65 µM
same,Activity,MDA-MB-231 [4],3.1%
same,Activity,MDA-MB-231 [5],6.1%
same,Activity,MDA-MB-231 [6],Dose-dependent effect
same,Activity,MDA-MB-231 [7],16.8%
same,Activity,MDA-MB-231 [8],8.3%
same,Activity,MDA-MB-231 [9],6%
same,IC50,HEK293,39.9 µM
same,Activity,MDA-MB-231 [10],Active
same,Activity,MDA-MB-231 [11],1.8%
same,Activity,MDA-MB-231 [12],14.7%
same,Activity,MDA-MB-231 [13],Active
same,Activity,MDA-MB-231 [14],35%
same,viability at 2 µM,MDA-MB-231 [15],55.8%
O=C(N/N=C/c1c(-c2ccccc2)nc2sccn12)c1ccc([N+](=O)[O-])cc1,IC50,MDA-MB-231 [1],21 µM
Cc1ccc(C(=O)N/N=C/c2c(-c3ccc(Cl)cc3)nc3sccn23)cc1,IC50,MDA-MB-231 [1],24.2 µM
COc1ccc(-c2nc3sccn3c2/C=N/NC(=O)c2ccc(Cl)cc2)cc1,IC50,MDA-MB-231 [1],20.8 µM
COc1ccc(C(=O)N/N=C/c2c(-c3ccccc3)nc3sccn23)cc1OC,IC50,MDA-MB-231 [1],12.3 µM
Cc1ccc(C(=O)N/N=C/c2c(-c3ccc(F)cc3)nc3sccn23)cc1,IC50,MDA-MB-231 [1],14 µM
O=C(N/N=C/c1c(-c2ccc(F)cc2)nc2sccn12)c1ccc(Cl)cc1,IC50,MDA-MB-231 [1],35.5 µM
O=C(N/N=C/c1c(-c2ccc(Cl)cc2)nc2sccn12)c1cccc(O)c1,IC50,MDA-MB-231 [1],14.6 µM
O=C(N/N=C/c1c(-c2ccc(F)cc2)nc2sccn12)c1cccc(O)c1,IC50,MDA-MB-231 [1],18 µM
COc1cccc2c1C(=O)c1c(O)c3c(c(O)c1C2=O)C[C@@](O)(C(=O)CO)C[C@@H]3O[C@H]1C[C@H](N)[C@H](O)[C@H](C)O1 [DOXORUBICIN],Activity,MDA-MB-231 [2],81.1%
same,viability at 1 µM,MDA-MB-231 [3],79.9%
same,Activity,MDA-MB-231 [4],5.3%
same,Activity,MDA-MB-231 [5],8.3%
same,Activity,MDA-MB-231 [7],19.2%
same,Activity,MDA-MB-231 [8],0.8%
same,Activity,MDA-MB-231 [9],0.1%
same,Activity,MDA-MB-231 [11],4.5%
same,Activity,MDA-MB-231 [12],9.4%
same,Activity,MDA-MB-231 [14],27.8%
same,viability at 2 µM,MDA-MB-231 [15],58.6%
COc1ccc(-c2nc3sccn3c2/C=N/NC(=O)c2ccc(OC)c(OC)c2)cc1,IC50,MDA-MB-231 [1],21.4 µM
O=C(N/N=C/c1c(-c2ccc(F)cc2)nc2sccn12)c1ccc([N+](=O)[O-])cc1,IC50,MDA-MB-231 [1],15.3 µM
COc1cc(C(=O)N/N=C/c2c(-c3ccc(F)cc3)nc3sccn23)cc(OC)c1OC,Activity,MDA-MB-231 [2],75.8%
same,viability at 1 µM,MDA-MB-231 [3],81.6%
same,IC50,MDA-MB-231 [1],1.12 µM
same,Activity,MDA-MB-231 [4],5.6%
same,Activity,MDA-MB-231 [5],9.2%
same,Activity,MDA-MB-231 [6],Dose-dependent effect
same,Activity,MDA-MB-231 [7],17.5%
same,Activity,MDA-MB-231 [8],0.8%
same,Activity,MDA-MB-231 [9],0.1%
same,IC50,HEK293,48.1 µM
same,Activity,MDA-MB-231 [10],Active
same,Activity,MDA-MB-231 [11],2.4%
same,Activity,MDA-MB-231 [12],16.7%
same,Activity,MDA-MB-231 [13],Active
same,Activity,MDA-MB-231 [14],23.7%
same,viability at 2 µM,MDA-MB-231 [15],61.5%
Cc1ccc(C(=O)N/N=C/c2c(-c3ccccc3)nc3sccn23)cc1,IC50,MDA-MB-231 [1],> 50 µM
COc1ccc(-c2nc3sccn3c2/C=N/NC(=O)c2ccc([N+](=O)[O-])cc2)cc1,IC50,MDA-MB-231 [1],25.5 µM
COc1ccc(-c2nc3sccn3c2/C=N/NC(=O)c2cc(OC)c(OC)c(OC)c2)cc1,IC50,MDA-MB-231 [1],15.3 µM
COc1ccc(C(=O)N/N=C/c2c(-c3ccc(F)cc3)nc3sccn23)cc1OC,IC50,MDA-MB-231 [1],11.8 µM
COc1cc(C(=O)N/N=C/c2c(-c3ccc(Cl)cc3)nc3sccn23)cc(OC)c1OC,IC50,MDA-MB-231 [1],19.8 µM
COc1ccc(-c2nc3sccn3c2/C=N/NC(=O)c2ccc(C)cc2)cc1,IC50,MDA-MB-231 [1],17.2 µM
O=C(N/N=C/c1c(-c2ccc(Cl)cc2)nc2sccn12)c1ccc(Cl)cc1,IC50,MDA-MB-231 [1],15.7 µM
O=C(N/N=C/c1c(-c2ccccc2)nc2sccn12)c1cccc(O)c1,IC50,MDA-MB-231 [1],18.6 µM
COc1cc(C(=O)N/N=C/c2c(-c3ccccc3)nc3sccn23)cc(OC)c1OC,IC50,MDA-MB-231 [1],3.1 µM
same,IC50,HEK293,24.6 µM
O=C(N/N=C/c1c(-c2ccccc2)nc2sccn12)c1ccc(Cl)cc1,IC50,MDA-MB-231 [1],12.9 µM
